The source made the active and inactive calls. The calls are words filed in the database; no cut-off is given here.
Experiments:
[1] = target: T1, Neutrophil elastase (Homo sapiens) (UniProt P08246); test: Second order rate constant for inhibition of Human leukocyte elastase (major diastereomeric pair of enantiomer)
T1 sequence (whole entry): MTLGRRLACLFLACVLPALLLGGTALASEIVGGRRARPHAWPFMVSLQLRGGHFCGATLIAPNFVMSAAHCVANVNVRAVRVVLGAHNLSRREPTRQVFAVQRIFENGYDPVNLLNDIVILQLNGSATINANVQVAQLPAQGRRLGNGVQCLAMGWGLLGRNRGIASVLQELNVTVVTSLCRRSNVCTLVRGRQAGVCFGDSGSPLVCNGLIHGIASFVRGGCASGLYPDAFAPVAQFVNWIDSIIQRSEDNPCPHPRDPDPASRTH
Outline: (§1)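 Human leukocyte elastase (20 μM stock in pH 5.0 acetate buffer) incubated with inhibitor added from DMSO stock in 0.1 M HEPES pH 7.2, 25 °C. Aliquots withdrawn at intervals are diluted into HEPES containing MeO-Suc-Ala-Ala-Pro-Val-p-NA, and initial rates are followed at 410 nm over 60 s against control incubations. k_obs comes from plots of v/v0 versus time (Kitz–Wilson incubation method).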

[2] = target: T1, Neutrophil elastase (Homo sapiens); test: Second order rate constant for inhibition of Human leukocyte elastase (minor diastereomeric pair of enantiomer); outline: as §1
[3] = target: T1, Neutrophil elastase (Homo sapiens); test: Second order rate constant for inhibition of Human leukocyte elastase (major diastereomeric 2 pairs of enantiomer); outline: as §1
[4] = target: T1, Neutrophil elastase (Homo sapiens); test: Second order rate constant for inhibition of Human leukocyte elastase (minor diastereomeric pair of enantiomer); NI=no inhibition; outline: as §1

k obs / 1 [1] | Compound | other results
100 1/M 1/s | CCC1(CC)C(=O)N(COC(=O)Nc2ccc(OC)cc2)C1S(=O)(=O)c1ccccc1 (stereo unspecified) | 
43.2 1/M 1/s | CCC1(CC)C(=O)N(C2OC(=O)N(C(=O)[n+]3ccc(OC)cc3)C2=O)C1S(=O)(=O)c1ccccc1 (stereo unspecified) | k obs / 1 [2]: 49.7 1/M 1/s
38.2 1/M 1/s | CCOC(=O)C(OC(=O)NCc1ccccc1)N1C(=O)C(CC)(CC)C1Oc1ccccc1 (stereo unspecified) | 
68.5 1/M 1/s | CCC1(CC)C(=O)N(C2OC(=O)N(Cc3ccccc3)C2=O)C1S(=O)(=O)c1ccccc1 (stereo unspecified) | k obs / 1 [2]: 51 1/M 1/s
 | CCOC(=O)C(OC(=O)c1ccc(OC)cc1)N1C(=O)C(CC)(CC)C1S(=O)(=O)c1ccccc1 (stereo unspecified) | k obs / 1 [3]: 24.4 1/M 1/s
23.9 1/M 1/s | CCC1(CC)CN(C2OC(=O)N(Cc3ccccc3)C2=O)C1=O (stereo unspecified) | 
1500 1/M 1/s | CCC1(CC)C(=O)N(C(=O)NCc2ccccc2)C1Oc1ccc(C(=O)O)cc1 (stereo unspecified) | 
10.7 1/M 1/s | CCOC(=O)C(OC(=O)c1ccc(OC)cc1)N1CC(CC)(CC)C1=O (stereo unspecified) | 
26.6 1/M 1/s | CCOC(=O)C(OC(=O)NC(=O)[n+]1ccccc1C(=O)OC)N1C(=O)C(CC)(CC)C1S(=O)(=O)c1ccccc1 (stereo unspecified) | k obs / 1 [4]: inactive
115 1/M 1/s | CCC1(CC)C(=O)N(C2OC(=O)N(Cc3ccccc3)C2=O)C1Oc1ccccc1 (stereo unspecified) | k obs / 1 [2]: 144 1/M 1/s
12.9 1/M 1/s | CCOC(=O)C(OC(=O)c1ccc(OC)cc1)N1C(=O)C(CC)(CC)C1Sc1nc2ccccc2o1 (stereo unspecified) | 
 | CCC1(CC)C(=O)N(C2OC(=O)N(c3ccc(C)cc3)C2=O)C1Sc1nc2ccccc2o1 (stereo unspecified) | k obs / 1 [3]: 80 1/M 1/s
